Assay results published in ChEMBL document CHEMBL4257531, “The role of aryl-topology in balancing between selective and dual 5-HT7R/5-HT1A actions of 3,5-substituted hydantoins” (Medchemcomm, 2018).

Columns and labels:
[1] = molecular target: D(2) dopamine receptor (Homo sapiens, UniProt P14416); assay: Displacement of [3H]-raclopride from human D2L receptor expressed in HEK293 cell membranes after 1 hr by microbeta counting method
[2] = molecular target: T1, 5-hydroxytryptamine receptor 1A (Homo sapiens, UniProt P08908); assay: Displacement of [3H]-8-OH-DPAT from human 5-HT1A receptor expressed in HEK293 cell membranes after 1 hr by microbeta counting method
T1 sequence (P08908 whole entry): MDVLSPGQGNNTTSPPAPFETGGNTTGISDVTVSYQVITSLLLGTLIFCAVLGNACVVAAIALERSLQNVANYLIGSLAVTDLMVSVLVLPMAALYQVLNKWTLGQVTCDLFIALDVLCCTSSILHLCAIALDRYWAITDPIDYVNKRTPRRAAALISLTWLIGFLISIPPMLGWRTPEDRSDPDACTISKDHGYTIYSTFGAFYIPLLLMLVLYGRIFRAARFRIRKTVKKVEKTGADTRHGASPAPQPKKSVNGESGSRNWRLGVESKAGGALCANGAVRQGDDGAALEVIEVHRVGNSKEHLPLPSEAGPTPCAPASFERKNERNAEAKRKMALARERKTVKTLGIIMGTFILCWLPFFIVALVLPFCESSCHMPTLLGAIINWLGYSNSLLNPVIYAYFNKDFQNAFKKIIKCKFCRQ

[3] = molecular target: 5-hydroxytryptamine receptor 7 (Homo sapiens, UniProt P34969); assay: Displacement of [3H]-5-carboxamidotryptamine from human 5-HT7B receptor expressed in HEK293 cell membranes after 1 hr by microbeta counting method
Sequence of 5-hydroxytryptamine receptor 7 (P34969 whole entry): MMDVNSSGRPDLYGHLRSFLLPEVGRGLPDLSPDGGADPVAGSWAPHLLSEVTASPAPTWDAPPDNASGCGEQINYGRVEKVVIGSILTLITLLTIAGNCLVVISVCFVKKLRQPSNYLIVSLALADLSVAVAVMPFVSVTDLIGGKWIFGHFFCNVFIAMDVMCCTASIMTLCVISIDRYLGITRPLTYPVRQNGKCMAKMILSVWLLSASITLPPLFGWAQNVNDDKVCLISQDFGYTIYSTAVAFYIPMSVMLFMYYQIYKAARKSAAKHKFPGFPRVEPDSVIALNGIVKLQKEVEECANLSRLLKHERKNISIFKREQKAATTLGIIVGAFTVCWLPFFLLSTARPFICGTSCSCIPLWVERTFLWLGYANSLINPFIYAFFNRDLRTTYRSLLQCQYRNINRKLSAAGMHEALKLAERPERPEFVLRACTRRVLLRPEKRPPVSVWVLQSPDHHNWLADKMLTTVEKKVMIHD

[4] = Drug metabolism in CD-1 mouse liver microsomes after 120 mins by UPLC-MS analysis; assay type: ADME, microsome; conditions: for metabolised at 2 h: CD-1, mouse, liver microsomes, read-out: Drug metabolism
Procedure, shortened: (§1)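 Mouse liver microsomes with NADPH regeneration system; incubation followed by UPLC-MS with ion fragmentation. Percent substrate remaining read after 120 min; t1/2 and hepatic intrinsic clearance calculated.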

[5] = Metabolic stability in CD-1 mouse liver microsomes assessed as parent compound remaining after 120 mins by UPLC-MS analysis; assay type: ADME, microsome; conditions: 2 h; procedure, shortened: as §1
[6] = Half life in CD-1 mouse liver microsomes by UPLC-MS analysis; assay type: ADME, microsome; conditions: for t1/2: mouse, microsomes; procedure, shortened: as §1
[7] = Intrinsic clearance in CD-1 mouse liver microsomes by UPLC-MS analysis; assay type: ADME, microsome; conditions: read-out: CLH; procedure, shortened: as §1
[8] = tested on: HepG2; assay: Cytotoxicity against human HepG2 cells assessed as reduction in cell viability at 100 uM after 72 hrs by MTS assay; assay type: cell-based; conditions: hepg2, 72 h
Procedure, shortened: (§2)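 Viability by MTS, absorbance at 490 nm, after 72 h exposure at 0.1–100 μM; doxorubicin 1 μM as positive control. HepG2 only: CCCP 10 μM as additional control. Significance versus negative control by one-way ANOVA with Bonferroni test.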

[9] = tested on: HEK293; assay: Cytotoxicity against HEK293 cells assessed as reduction in cell viability at 100 uM after 72 hrs by MTS assay; assay type: cell-based; conditions: human, hek293, 72 h; procedure, shortened: as §2
[10] = tested on: HepG2; assay: Cytotoxicity against human HepG2 cells assessed as reduction in cell viability at 0.1 to 10 uM after 72 hrs by MTS assay; assay type: cell-based; conditions: hepg2, 72 h; procedure, shortened: as §2
[11] = tested on: HEK293; assay: Cytotoxicity against HEK293 cells assessed as reduction in cell viability at 0.1 to 10 uM after 72 hrs by MTS assay; assay type: cell-based; conditions: human, hek293, 72 h; procedure, shortened: as §2
[12] = tested on: HepG2; assay: Cytotoxicity against human HepG2 cells assessed as reduction in cell viability at 1 uM after 72 hrs by MTS assay; assay type: cell-based; conditions: hepg2, 72 h; procedure, shortened: as §2
[13] = tested on: HEK293; assay: Cytotoxicity against HEK293 cells assessed as reduction in cell viability at 1 uM after 72 hrs by MTS assay; assay type: cell-based; conditions: human, hek293, 72 h; procedure, shortened: as §2
[14] = tested on: HepG2; assay: Cytotoxicity against human HepG2 cells assessed as reduction in cell viability at 10 uM after 72 hrs by MTS assay; assay type: cell-based; conditions: hepg2, 72 h
Procedure, shortened: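 Cells exposed to test compound across 0.1–100 μM (four concentrations) for 72 h. Viability read by MTS assay, absorbance at 490 nm. Positive controls: doxorubicin 1 μM for both lines, plus CCCP 10 μM for HepG2 only. Significance versus negative control assessed by one-way ANOVA with Bonferroni's test.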

[15] = tested on: HEK293; assay: Cytotoxicity against HEK293 cells assessed as reduction in cell viability after 72 hrs by MTS assay; conditions: human, hek293, 72 h
[16] = species: Homo sapiens; assay: Selectivity ratio of Ki for 5-HT1A receptor (unknown origin) to Ki for 5-HT7 receptor (unknown origin)
Procedure, shortened: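 Competition binding on membranes of HEK-293 cells stably expressing human 5-HT1A or 5-HT7b receptors. 5-HT1A used 2.5 nM [3H]-8-OH-DPAT at room temperature; 5-HT7b used 0.8 nM [3H]-5-CT at 37 °C. Both ran 1 h, with 10 μM 5-HT for nonspecific binding. Seven concentrations (10–10–10–4 M) were tested in triplicate, with filtration read-out.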

Sequence of D(2) dopamine receptor (P14416 whole entry): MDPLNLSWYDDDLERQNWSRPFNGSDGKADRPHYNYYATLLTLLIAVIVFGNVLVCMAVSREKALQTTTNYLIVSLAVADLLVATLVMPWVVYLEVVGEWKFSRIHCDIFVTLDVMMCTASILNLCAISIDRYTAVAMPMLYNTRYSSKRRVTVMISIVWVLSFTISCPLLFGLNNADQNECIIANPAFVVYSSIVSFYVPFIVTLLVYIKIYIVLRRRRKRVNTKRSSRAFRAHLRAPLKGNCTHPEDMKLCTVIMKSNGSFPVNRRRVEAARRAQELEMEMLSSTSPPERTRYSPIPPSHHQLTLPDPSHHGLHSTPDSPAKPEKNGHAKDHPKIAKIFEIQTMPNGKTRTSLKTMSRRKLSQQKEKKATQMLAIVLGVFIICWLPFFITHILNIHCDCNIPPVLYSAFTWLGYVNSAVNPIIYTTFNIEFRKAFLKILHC

| SMILES | Ki [1] | Ki [2] | Ki [3] | also measured |
| --- | --- | --- | --- | --- |
| CC1(c2ccc(F)cc2)NC(=O)N(CC(O)CN2CCN(c3cccc4ccccc34)CC2)C1=O (configuration not stated) | 295 nM | 19 nM | 11 nM | metabolised at 2 h [4]: 65 to 70%; Stability [5]: 65%; t1/2 [6]: 0.75 h; CLint scaled [7]: 60.3 mL/min/kg; Activity [8]: Toxic; Activity [9]: Toxic; Activity [10]: Non-Toxic; Activity [11]: Non-Toxic |
| COc1ccccc1N1CCN(CC(O)CN2C(=O)NC(C)(C)C2=O)CC1 (configuration not stated) | 2130 nM | 489 nM | 125 nM |  |
| COc1ccccc1N1CCN(CC(O)CN2C(=O)NC(C)(c3cccc4ccccc34)C2=O)CC1 (configuration not stated) | 256 nM | 326 nM | 5 nM | Drug metabolism ([4]; mouse, microsomes, 2 h): 40%; Stability [5]: 40%; half-life ([6]; CD-1, mouse, liver microsomes): 1.57 h; CLint scaled [7]: 29 mL/min/kg; Activity [8]: Toxic; Activity [9]: Toxic; Activity [10]: Non-Toxic; Activity [11]: Non-Toxic |
| COc1ccccc1N1CCN(CC(O)CN2C(=O)NC(C)(c3ccc4ccccc4c3)C2=O)CC1 (configuration not stated) | 153 nM | 128 nM | 3 nM | metabolised at 2 h [4]: 65 to 70%; Stability [5]: 70%; t1/2 [6]: 1.04 h; CLint scaled [7]: 43.4 mL/min/kg; Activity [8]: Toxic; Activity [9]: Toxic; Activity [10]: Non-Toxic; Activity [11]: Non-Toxic |
| CC1(C)NC(=O)N(CC(O)CN2CCN(c3ccccc3C#N)CC2)C1=O (configuration not stated) | 3430 nM | 1160 nM | 209 nM |  |
| CC1(c2ccc3ccccc3c2)NC(=O)N(CC(O)CN2CCN(c3ccccc3C#N)CC2)C1=O (configuration not stated) | 264 nM | 129 nM | 3 nM |  |
| COc1cccc2c1C(=O)c1c(O)c3c(c(O)c1C2=O)C[C@@](O)(C(=O)CO)C[C@@H]3O[C@H]1C[C@H](N)[C@H](O)[C@H](C)O1 [DOXORUBICIN] |  |  |  | Activity [12]: Toxic; Activity [13]: Toxic |
| N#CC(C#N)=NNc1cccc(Cl)c1 [CARBONYL CYANIDE M-CHLOROPHENYLHYDRAZONE] |  |  |  | Activity [14]: Toxic; Activity [15]: Toxic |
| CC1(c2ccc(F)cc2)NC(=O)N(CC(O)CN2CCC(Oc3ccc(Cl)cc3)CC2)C1=O (configuration not stated) | 4120 nM | 21500 nM | 172 nM |  |
| CC1(c2ccc(F)cc2)NC(=O)N(CC(O)CN2CCC(Oc3ccccc3)CC2)C1=O (configuration not stated) | 4350 nM | 5210 nM | 165 nM |  |
| CC1(c2ccc(F)cc2)NC(=O)N(CC(O)CN2CCN(Cc3ccccc3)CC2)C1=O (configuration not stated) | 20000 nM | 378000 nM | 2080 nM |  |
| CC1(c2ccc(F)cc2)NC(=O)N(CC(O)CN2CCN(C(c3ccccc3)c3ccccc3)CC2)C1=O (configuration not stated) |  |  |  | Ratio Ki [16]: 71; Stability [5]: 20%; t1/2 [6]: 2.625 h; CLint scaled [7]: 17.2 mL/min/kg |

Second part, led by results:

| Ki [1] | Ki [2] | Ki [3] | SMILES | also measured |
| --- | --- | --- | --- | --- |
| 5850 nM | 1550 nM | 888 nM | CC1(c2ccc(F)cc2)NC(=O)N(CC(O)CN2CCc3ccccc3C2)C1=O (configuration not stated) |  |
| 416 nM | 1230 nM | 19 nM | CC1(c2cccc3ccccc23)NC(=O)N(CC(O)CN2CCN(c3ccccc3C#N)CC2)C1=O (configuration not stated) |  |
| 1150 nM | 15100 nM | 824 nM | CC1(C)NC(=O)N(CC(O)CN2CCN(C(c3ccccc3)c3ccccc3)CC2)C1=O (configuration not stated) |  |
| 5230 nM | 5580 nM | 2170 nM | CC1(c2ccc(F)cc2)NC(=O)N(CC(O)CN2CCN(Cc3cccc4ccccc34)CC2)C1=O (configuration not stated) |  |
| 273 nM | 413000 nM | 224 nM | CC1(c2cccc3ccccc23)NC(=O)N(CC(O)CN2CCN(C(c3ccccc3)c3ccccc3)CC2)C1=O (configuration not stated) |  |
| 10100 nM | 6220 nM | 3610 nM | CC1(c2ccc(F)cc2)NC(=O)N(CC(O)CN2CCN(C(=O)c3ccccc3)CC2)C1=O (configuration not stated) |  |
